ChEMBL document CHEMBL3826882, “Discovery of 1-((2R,4aR,6R,7R,7aR)-2-Isopropoxy-2-oxidodihydro-4H,6H-spiro[furo[3,2-d][1,3,2]dioxaphosphinine-7,2'-oxetan]-6-yl)pyrimidine-2,4(1H,3H)-dione (JNJ-54257099), a 3'-5'-Cyclic Phosphate Ester Prodrug of 2'-Deoxy-2'-Spirooxetane Uridine Triphosphate Useful for HCV Inhibition” (J Med Chem, 2016)

Assays:
Hepatocyte [1] = assay: Prodrug conversion in mouse cryopreserved hepatocytes assessed as 2'-deoxy-2'-spirooxetane uridine triphosphate level per million cells at 10 uM after 24 hrs by LC-MS/MS analysis; type: ADME, cell-based
How it was run: (§1)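 Plated cryopreserved hepatocytes (study B) incubated with 10 µM unlabeled prodrug for 2, 8 or 24 h. Triphosphate measured in cell lysates and expressed as pmol/million hepatocytes. Quantification limit 2 ng/10^6 cells.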

Hepatocyte [2] = assay: Prodrug conversion in rat cryopreserved hepatocytes assessed as 2'-deoxy-2'-spirooxetane uridine triphosphate level per million cells at 10 uM after 2 hrs by LC-MS/MS analysis; type: ADME, cell-based; how it was run: as §1
Hepatocyte [3] = assay: Prodrug conversion in mouse cryopreserved hepatocytes assessed as 2'-deoxy-2'-spirooxetane uridine triphosphate level per million cells at 10 uM after 8 hrs by LC-MS/MS analysis; type: ADME, cell-based; how it was run: as §1
Hepatocyte [4] = assay: Prodrug conversion in rat cryopreserved hepatocytes assessed as 2'-deoxy-2'-spirooxetane uridine triphosphate level per million cells at 10 uM after 24 hrs by LC-MS/MS analysis; type: ADME, cell-based; how it was run: as §1
[5] = Prodrug conversion in dog cryopreserved hepatocytes assessed as 2'-deoxy-2'-spirooxetane uridine triphosphate level per million cells at 10 uM after 24 hrs by LC-MS/MS analysis; type: ADME, cell-based, Canis lupus familiaris, Hepatocyte; how it was run: as §1
Hepatocyte [6] = assay: Prodrug conversion in human cryopreserved hepatocytes assessed as 2'-deoxy-2'-spirooxetane uridine triphosphate level per million cells at 10 uM after 8 hrs by LC-MS/MS analysis; type: ADME, cell-based; how it was run: as §1
[7] = Prodrug conversion in dog cryopreserved hepatocytes assessed as 2'-deoxy-2'-spirooxetane uridine triphosphate level per million cells at 10 uM after 2 hrs by LC-MS/MS analysis; type: ADME, cell-based, Canis lupus familiaris, Hepatocyte; how it was run: as §1
Hepatocyte [8] = assay: Prodrug conversion in human cryopreserved hepatocytes assessed as 2'-deoxy-2'-spirooxetane uridine triphosphate level per million cells at 10 uM after 2 hrs by LC-MS/MS analysis; type: ADME, cell-based; how it was run: as §1
Hepatocyte [9] = assay: Prodrug conversion in human cryopreserved hepatocytes assessed as 2'-deoxy-2'-spirooxetane uridine triphosphate level per million cells at 10 uM after 24 hrs by LC-MS/MS analysis; type: ADME, cell-based; how it was run: as §1
[10] = Prodrug conversion in dog cryopreserved hepatocytes assessed as 2'-deoxy-2'-spirooxetane uridine triphosphate level per million cells at 10 uM after 8 hrs by LC-MS/MS analysis; type: ADME, cell-based, Canis lupus familiaris, Hepatocyte; how it was run: as §1
[11] = Cytotoxicity against human HuH7-CMV-Luc cells assessed as reduction in cell proliferation after 3 days by 5-bromo-2'-deoxyuridine incorporation assay; type: cell-based, Huh-7
How it was run: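 Huh7 cells at 1,500 cells/well, five serial compound dilutions in triplicate, 3 days of incubation. Proliferation was quantified as BrdU incorporation into DNA by ELISA.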

Hepatocyte [12] = assay: Prodrug conversion in mouse cryopreserved hepatocytes assessed as 2'-deoxy-2'-spirooxetane uridine triphosphate level per million cells at 10 uM after 2 hrs by LC-MS/MS analysis; type: ADME, cell-based; how it was run: as §1
Hepatocyte [13] = assay: Prodrug conversion in rat cryopreserved hepatocytes assessed as 2'-deoxy-2'-spirooxetane uridine triphosphate level per million cells at 10 uM after 8 hrs by LC-MS/MS analysis; type: ADME, cell-based; how it was run: as §1
Hepatocyte [14] = assay: Drug level in human hepatocytes treated with JNJ-54257099 in presence of CYP2C8 and CYP2C9 inhibitor montelukast by LC-MS/MS analysis; type: ADME, cell-based
Hepatocyte [15] = assay: Drug level in rat primary hepatocytes treated with JNJ-54257099 at 2 to 62.5 uM after 24 hrs using radiolabeled compound by LC-MS/MS analysis; type: ADME, cell-based
How it was run: (§2)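 Study A: primary cultured hepatocytes (mouse, rat, dog, human) incubated with 2 or 62.5 µM 5'-[3H]-labelled prodrug for 4 and 24 h. Cell lysates were analysed for triphosphate. Supernatants were protein-precipitated and profiled by HPLC with radioactivity detection. Cyclic monophosphate was also assessed by LC/MS/MS.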

Hepatocyte [16] = assay: Drug level in human hepatocytes treated with JNJ-54257099 in presence of PDE4 inhibitor rolipram by LC-MS/MS analysis; type: ADME, cell-based
[17] = Drug level in dog primary hepatocytes treated with JNJ-54257099 at 2 to 62.5 uM after 4 hrs using radiolabeled compound by LC-MS/MS analysis; type: ADME, cell-based, Canis lupus familiaris, Hepatocyte; how it was run: as §2
Hepatocyte [18] = assay: Drug level in human hepatocytes treated with JNJ-54257099 in presence of pan-PDE inhibitor ibudilast by LC-MS/MS analysis; type: ADME, cell-based
Cytochrome P450 3A4 = Cytochrome P450 3A4 (Homo sapiens, UniProt P08684); assay: Drug metabolism in baculovirus infected insect cell microsomes expressing human CYP3A4 assessed as CYP3A4-mediated intrinsic clearance per pmol CYP3A4 at 22.7 uM; type: ADME; details: recombinant enzyme
Chain of Cytochrome P450 3A4 (P08684 whole entry): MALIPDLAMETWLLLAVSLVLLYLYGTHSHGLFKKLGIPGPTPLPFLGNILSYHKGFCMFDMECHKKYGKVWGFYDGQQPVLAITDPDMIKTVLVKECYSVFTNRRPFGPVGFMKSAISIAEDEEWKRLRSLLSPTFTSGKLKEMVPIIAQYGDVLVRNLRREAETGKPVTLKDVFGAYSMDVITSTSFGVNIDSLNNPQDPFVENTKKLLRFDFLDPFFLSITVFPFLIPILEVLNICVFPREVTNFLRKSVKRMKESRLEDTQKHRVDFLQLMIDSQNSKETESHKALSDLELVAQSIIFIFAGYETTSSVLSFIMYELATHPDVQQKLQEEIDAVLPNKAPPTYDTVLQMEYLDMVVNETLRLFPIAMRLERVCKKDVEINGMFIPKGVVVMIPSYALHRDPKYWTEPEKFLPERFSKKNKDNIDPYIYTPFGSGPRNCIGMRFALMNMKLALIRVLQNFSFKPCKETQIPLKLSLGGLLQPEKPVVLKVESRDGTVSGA
How it was run: (§3)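 Incubation at 22.7 µM with human CYP3A4 supersomes. Intrinsic clearance (µL/min.pmol P450) and half-life (min) were determined.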

Hepatitis C virus [19] = assay: Antiviral activity against HCV genotype 1b infected in human HuH7 cells assessed as inhibition of viral replication after 3 days by luciferase reporter gene assay; type: functional, organism-based, Hepacivirus hominis; details: Huh-7, 72 h
How it was run: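 HCV 1b subgenomic luciferase replicon (Huh7-luc, clone ET, adaptive mutations E1202G, T1280I, K1846T). 2,500 cells were incubated with compound over a 9-point, 1/4 dilution series for 3 days. Replication was read as luciferase activity.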

CYP3A4 = CYP3A4 (Homo sapiens, UniProt P08684); assay: Drug metabolism in baculovirus infected insect cell microsomes expressing human CYP3A4 assessed as CYP3A4-mediated half life at 22.7 uM; type: ADME; how it was run: as §3
Chain of CYP3A4 (P08684 whole entry): as above

Hepatitis C virus [20] = assay: Antiviral activity against HCV genotype 1a infected in homozygous cDNA-uPA chimeric SCID mouse bearing humanized hepatocytes assessed as change in HCV RNA level in serum at 100 mg/kg, po qd administered through gavage for 7 days by RT-PCR method; type: functional, Hepacivirus hominis, subtype 1a, Hepatocyte
How it was run: (§4)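 Male chimeric SCID cDNA-uPA+/+ mice with human hepatocyte liver (≥70% replacement by blood human albumin) and serum HCV RNA >1.0×10^6 copies/mL the week before dosing. Oral gavage for 7 days in 20% HP-β-CD, 50-200 mg/kg QD or BID. Serum sampled pre-dose on days 1, 2, 3, 5 and 7. Real-time PCR; mean change in log10 copies/mL, day 7 vs day 1 pre-dose.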

Hepatitis C virus [21] = assay: Antiviral activity against HCV genotype 3a infected in homozygous cDNA-uPA chimeric SCID mouse bearing humanized hepatocytes assessed as change in HCV RNA level in serum at 100 mg/kg, po qd administered through gavage for 7 days by RT-PCR method; type: functional, Hepacivirus hominis, Hepatocyte; how it was run: as §4
Hepatitis C virus [22] = assay: Antiviral activity against HCV genotype 3a infected in homozygous cDNA-uPA chimeric SCID mouse bearing humanized hepatocytes assessed as reduction in HCV RNA level in serum administered through oral gavage once daily for 7 days by RT-PCR method; type: functional, organism-based; details: Hepacivirus hominis, Hepatocyte; how it was run: as §4
Hepatitis C virus [23] = assay: Antiviral activity against HCV genotype 3a infected in homozygous cDNA-uPA chimeric SCID mouse bearing humanized hepatocytes assessed as reduction in HCV RNA level in serum administered through oral gavage twice daily daily for 7 days by RT-PCR method; type: functional, organism-based; details: Hepacivirus hominis, Hepatocyte; how it was run: as §4
[24] = molecular target: RNA-directed RNA polymerase (Hepacivirus hominis, UniProt O39930); assay: Inhibition of HCV RNA polymerase
Chain of RNA-directed RNA polymerase (O39930 whole entry): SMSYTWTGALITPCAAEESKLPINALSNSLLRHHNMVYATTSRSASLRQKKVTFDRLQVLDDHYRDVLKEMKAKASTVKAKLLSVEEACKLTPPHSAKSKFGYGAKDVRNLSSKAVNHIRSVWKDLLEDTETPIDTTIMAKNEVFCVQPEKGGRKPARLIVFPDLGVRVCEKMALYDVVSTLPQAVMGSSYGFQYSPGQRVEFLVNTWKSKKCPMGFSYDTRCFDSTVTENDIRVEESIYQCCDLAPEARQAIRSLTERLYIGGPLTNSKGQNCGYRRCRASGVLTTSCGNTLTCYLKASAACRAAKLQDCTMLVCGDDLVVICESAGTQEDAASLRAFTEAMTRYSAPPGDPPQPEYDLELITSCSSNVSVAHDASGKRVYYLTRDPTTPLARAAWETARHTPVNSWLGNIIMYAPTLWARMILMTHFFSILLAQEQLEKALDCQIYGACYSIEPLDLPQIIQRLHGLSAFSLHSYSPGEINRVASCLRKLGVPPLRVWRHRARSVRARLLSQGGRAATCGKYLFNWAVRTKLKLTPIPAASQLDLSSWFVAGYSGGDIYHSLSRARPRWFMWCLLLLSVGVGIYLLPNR

[25] = Drug level in dog primary hepatocyte supernatant treated with JNJ-54257099 at 2 to 62.5 uM after 4 to 24 hrs using radiolabeled compound by HPLC analysis; type: ADME, cell-based, Canis lupus familiaris; details: hepatocytes; how it was run: as §2
Hepatocyte [26] = assay: Drug level in rat primary hepatocyte supernatant treated with JNJ-54257099 at 2 to 62.5 uM after 4 to 24 hrs using radiolabeled compound by HPLC analysis; type: ADME, cell-based; details: hepatocytes; how it was run: as §2
Hepatocyte [27] = assay: Drug level in mouse primary hepatocyte supernatant treated with JNJ-54257099 at 2 to 62.5 uM after 4 to 24 hrs using radiolabeled compound by HPLC analysis; type: ADME, cell-based; details: hepatocytes; how it was run: as §2
Hepatocyte [28] = assay: Drug level in human primary hepatocyte supernatant treated with JNJ-54257099 at 2 to 62.5 uM after 4 to 24 hrs using radiolabeled compound by HPLC analysis; type: ADME, cell-based; details: hepatocytes; how it was run: as §2

## CCCCOC(=O)[C@H](C)NP(=O)(OC[C@H]1O[C@@H](n2ccc(=O)[nH]c2=O)[C@@]2(CCO2)[C@@H]1O)Oc1ccccc1 (stereo partly drawn)
Hepatocyte [1]
  Drug metabolism: 0.023 pmol
Hepatocyte [2]
  Drug metabolism: 0.025 pmol
Hepatocyte [3]
  Drug metabolism: 0.066 pmol
Hepatocyte [4]
  Drug metabolism: 0.013 pmol
[5]
  Drug metabolism: 0.007 pmol
Hepatocyte [6]
  Drug metabolism: 0.257 pmol
[7]
  Drug metabolism: 0.01 pmol
Hepatocyte [8]
  Drug metabolism: 0.044 pmol
Hepatocyte [9]
  Drug metabolism: 0.173 pmol
[10]
  Drug metabolism: 0.021 pmol
[11]
  CC50 at 72 h: > 100000 nM
Hepatocyte [12]
  Drug metabolism: 0.028 pmol
Hepatocyte [13]
  Drug metabolism: 0.058 pmol

## O=c1ccn([C@@H]2O[C@H](COP(=O)(O)O)[C@@H](O)[C@]23CCO3)c(=O)[nH]1
Hepatocyte [14]
  Drug metabolism: metabolite_detected
Hepatocyte [15]
  Drug metabolism: metabolite_detected
Hepatocyte [16]
  Drug metabolism: metabolite_detected
[17]
  Drug metabolism: metabolite_detected
Hepatocyte [18]
  Drug metabolism: metabolite_detected

## CCOc1nc(N)nc2c1ncn2[C@@H]1O[C@@H]2CO[P@](=O)(OC(C)C)O[C@H]2[C@@]1(C)F
Cytochrome P450 3A4
  CL: 0.1 µL/min
Hepatitis C virus [19]
  EC50: 300 nM
[11]
  CC50 at 72 h: > 100000 nM
CYP3A4
  half-life at 22.7 µM: 1.27 h

## CC(C)OC(=O)[C@H](C)N[P@](=O)(OC[C@H]1O[C@@H](n2ccc(=O)[nH]c2=O)[C@](C)(F)[C@@H]1O)Oc1ccccc1 [SOFOSBUVIR]
Hepatitis C virus [20]
  Activity: -2.14
Hepatitis C virus [21]
  Activity: -0.97
Hepatitis C virus [22]
  Activity: Dose-dependent effect
Hepatitis C virus [23]
  Activity: Dose-dependent effect

## O=c1ccn([C@@H]2O[C@H](COP(=O)(O)OP(=O)(O)OP(=O)(O)O)[C@@H](O)[C@]23CCO3)c(=O)[nH]1
[24]
  IC50: 1000 nM
  Ki: 130 nM

## O=c1ccn([C@@H]2O[C@@H]3COP(=O)(O)O[C@H]3[C@]23CCO3)c(=O)[nH]1
[25]
  Drug metabolism: metabolite_detected
Hepatocyte [15]
  Drug metabolism: metabolite_detected
Hepatocyte [26]
  Drug metabolism: metabolite_detected
[17]
  Drug metabolism: metabolite_detected
Hepatocyte [27]
  Drug metabolism: metabolite_detected
Hepatocyte [28]
  Drug metabolism: metabolite_detected

## O=c1ccn([C@@H]2O[C@H](CO)[C@@H](O)[C@]23CCO3)c(=O)[nH]1
[25]
  Drug metabolism: metabolite_detected
Hepatocyte [26]
  Drug metabolism: metabolite_detected
Hepatocyte [27]
  Drug metabolism: metabolite_detected
Hepatocyte [28]
  Drug metabolism: metabolite_detected
